In brackets after ≈: the same amount, converted by molar mass.
Assays:
Format in all cases: functional
Nakaseomyces glabratus [1] = experiment: Antimicrobial activity against Candida glabrata after 72 hrs by broth microdilution method
How it was run: (§1)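 MFC: after MIC reading, a sample from each well was plated on Sabouraud dextrose agar and incubated 72 h at 35 °C. MFC was taken as the minimum concentration killing >99% of the original inoculum. The MIC step was NCCLS broth microdilution in MOPS-buffered RPMI 1640 (pH 7.0), with 2 ×10⁴ cells/mL, overnight at 35 °C.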

Nakaseomyces glabratus [2] = experiment: Antimicrobial activity against Candida glabrata by broth microdilution method
How it was run: (§2)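 MIC by NCCLS broth microdilution. Medium was RPMI 1640 with L-glutamine, buffered with 0.165 M MOPS at pH 7.0. Twofold drug dilutions ran 0.008–200 mg/L. Inoculum was set spectrophotometrically to 10⁶ CFU/mL, then diluted in medium to 2 ×10⁴ cells/mL. Plates were incubated overnight at 35 °C in humid air, agitated, and read visually and at 450 nm.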

Pichia kudriavzevii [3] = experiment: Antimicrobial activity against Candida krusei after 72 hrs by broth microdilution method; how it was run: as §1
Pichia kudriavzevii [4] = experiment: Antimicrobial activity against Candida krusei by broth microdilution method; how it was run: as §2
Candida parapsilosis [5] = experiment: Antimicrobial activity against Candida parapsilosis after 72 hrs by broth microdilution method; conditions: Lodderomyces parapsilosis; how it was run: as §1
Candida albicans [6] = experiment: Antimicrobial activity against Candida albicans ATCC 10231 by broth microdilution method; how it was run: as §2
Candida albicans [7] = experiment: Antimicrobial activity against Candida albicans ATCC 10231 after 72 hrs by broth microdilution method; conditions: ATCC 10231, 72 h; how it was run: as §1
Candida parapsilosis [8] = experiment: Antimicrobial activity against Candida parapsilosis by broth microdilution method; conditions: Lodderomyces parapsilosis; how it was run: as §2

Row | MIC (Nakaseomyces glabratus [2]) [µg/mL] | MIC (Pichia kudriavzevii [4]) [µg/mL] | MIC (Candida albicans [6]) [µg/mL] | MIC (Candida parapsilosis [8]) [µg/mL] | Compound | MFC (Nakaseomyces glabratus [1]) [µg/mL] | MFC (Pichia kudriavzevii [3]) [µg/mL] | MFC (Candida parapsilosis [5]) [µg/mL] | MFC (Candida albicans [7]) [µg/mL]
1 | 12.5 (≈ 34.6 µM) | 50 (≈ 138 µM) | 6.25 (≈ 17.3 µM) | 25 (≈ 69.2 µM) | CCOC(=O)c1cc(-c2ccc(OC)cc2)[nH]c1NNC(=O)CCOC | 100 (≈ 277 µM) | 100 (≈ 277 µM) | 100 (≈ 277 µM) | 6.25 (≈ 17.3 µM)
2 | > 100 | 50 (≈ 145 µM) | 12.5 (≈ 36.2 µM) | 12.5 (≈ 36.2 µM) | CCCC(=O)NNc1[nH]c(-c2ccc(OC)cc2)cc1C(=O)OCC | > 100 | 100 (≈ 290 µM) | > 100 | 12.5 (≈ 36.2 µM)
3 | 6.25 (≈ 26 µM) | 3.12 (≈ 13 µM) | 3.12 (≈ 13 µM) | 3.12 (≈ 13 µM) | CC(=O)NNc1[nH]c(-c2ccccc2)cc1C#N | 12.5 (≈ 52 µM) | 6.25 (≈ 26 µM) | 12.5 (≈ 52 µM) | 3.12 (≈ 13 µM)
4 | 6.25 (≈ 20.7 µM) | 12.5 (≈ 41.5 µM) | 3.12 (≈ 10.4 µM) | 6.25 (≈ 20.7 µM) | CCOC(=O)c1cc(-c2ccccc2)[nH]c1NNC(=O)CC | 12.5 (≈ 41.5 µM) | 25 (≈ 83 µM) | 25 (≈ 83 µM) | 12.5 (≈ 41.5 µM)
5 | > 100 | 100 (≈ 332 µM) | > 100 | 50 (≈ 166 µM) | CCOC(=O)c1cc(-c2ccc(C)cc2)[nH]c1NNC(C)=O | > 100 | > 100 | 50 (≈ 166 µM) | > 100
6 | 6.25 (≈ 19.7 µM) | 12.5 (≈ 39.4 µM) | 3.12 (≈ 9.83 µM) | 6.25 (≈ 19.7 µM) | CCOC(=O)NNc1[nH]c(-c2ccccc2)cc1C(=O)OCC | 12.5 (≈ 39.4 µM) | 25 (≈ 78.8 µM) | 12.5 (≈ 39.4 µM) | 3.12 (≈ 9.83 µM)
7 | > 100 | 50 (≈ 142 µM) | 25 (≈ 71.1 µM) | 12.5 (≈ 35.5 µM) | CCOC(=O)NNc1[nH]c(-c2ccc(Cl)cc2)cc1C(=O)OCC | > 100 | > 100 | 12.5 (≈ 35.5 µM) | > 100
8 | 6.25 (≈ 19.7 µM) | 6.25 (≈ 19.7 µM) | 3.12 (≈ 9.83 µM) | 3.12 (≈ 9.83 µM) | CCC(=O)NNc1[nH]c(-c2ccc(OC)cc2)cc1C(=O)OC | 12.5 (≈ 39.4 µM) | 6.25 (≈ 19.7 µM) | 12.5 (≈ 39.4 µM) | 3.12 (≈ 9.83 µM)

Further lines, the compound ahead of its results:

Row | Compound | MIC (Nakaseomyces glabratus [2]) [µg/mL] | MIC (Pichia kudriavzevii [4]) [µg/mL] | MIC (Candida albicans [6]) [µg/mL] | MIC (Candida parapsilosis [8]) [µg/mL] | MFC (Nakaseomyces glabratus [1]) [µg/mL] | MFC (Pichia kudriavzevii [3]) [µg/mL] | MFC (Candida parapsilosis [5]) [µg/mL] | MFC (Candida albicans [7]) [µg/mL]
9 | CCOC(=O)c1cc(-c2ccccc2)[nH]c1NNC(=O)Cc1ccc(OC)cc1 | > 100 | 50 (≈ 127 µM) | > 100 | 50 (≈ 127 µM) | > 100 | > 100 | > 100 | > 100
10 | CCOC(=O)c1cc(-c2ccccc2)[nH]c1NNC(=O)CCOC | 6.25 (≈ 18.9 µM) | 12.5 (≈ 37.7 µM) | 3.12 (≈ 9.42 µM) | 6.25 (≈ 18.9 µM) | 25 (≈ 75.4 µM) | 50 (≈ 151 µM) | 25 (≈ 75.4 µM) | 6.25 (≈ 18.9 µM)
11 | CCOC(=O)c1cc(-c2ccc(OC)cc2)[nH]c1NNC(=O)CC | 6.25 (≈ 18.9 µM) | 25 (≈ 75.4 µM) | 3.12 (≈ 9.42 µM) | 12.5 (≈ 37.7 µM) | 12.5 (≈ 37.7 µM) | 100 (≈ 302 µM) | 25 (≈ 75.4 µM) | 12.5 (≈ 37.7 µM)
12 | CCCC(=O)NNc1[nH]c(-c2ccc(Cl)cc2)cc1C(=O)OCC | > 100 | > 100 | > 100 | > 100 | > 100 | > 100 | > 100 | > 100
13 | CCCC(=O)NNc1[nH]c(-c2ccc(C)cc2)cc1C(=O)OCC | > 100 | > 100 | > 100 | 25 (≈ 75.9 µM) | > 100 | > 100 | > 100 | > 100
14 | CCOC(=O)c1cc(-c2ccccc2)[nH]c1NNC(C)=O | 12.5 (≈ 43.5 µM) | 50 (≈ 174 µM) | 12.5 (≈ 43.5 µM) | 50 (≈ 174 µM) | > 100 | 50 (≈ 174 µM) | 100 (≈ 348 µM) | 12.5 (≈ 43.5 µM)
15 | CCOC(=O)NNc1[nH]c(-c2ccc(C)cc2)cc1C(=O)OCC | 3.12 (≈ 9.42 µM) | 100 (≈ 302 µM) | 6.25 (≈ 18.9 µM) | 100 (≈ 302 µM) | 25 (≈ 75.4 µM) | > 100 | > 100 | 6.25 (≈ 18.9 µM)
16 | CCOC(=O)NNc1[nH]c(-c2ccccc2)cc1C(=O)OC | 3.12 (≈ 10.3 µM) | 6.25 (≈ 20.6 µM) | 3.12 (≈ 10.3 µM) | 3.12 (≈ 10.3 µM) | 12.5 (≈ 41.2 µM) | 25 (≈ 82.4 µM) | 12.5 (≈ 41.2 µM) | 6.25 (≈ 20.6 µM)
17 | CCOC(=O)NNc1[nH]c(-c2ccc(OC)cc2)cc1C(=O)OC | 12.5 (≈ 37.5 µM) | 50 (≈ 150 µM) | 3.12 (≈ 9.36 µM) | 25 (≈ 75 µM) | 50 (≈ 150 µM) | > 100 | > 100 | 6.25 (≈ 18.7 µM)
18 | CCOC(=O)NNc1[nH]c(-c2ccc(OC)cc2)cc1C(=O)OCC | 6.25 (≈ 18 µM) | 12.5 (≈ 36 µM) | 3.12 (≈ 8.98 µM) | 6.25 (≈ 18 µM) | 25 (≈ 72 µM) | 100 (≈ 288 µM) | 25 (≈ 72 µM) | 3.12 (≈ 8.98 µM)
